Assays:
HCT-116 [1] = assay: Antiproliferative activity against human HCT116 cells after 72 hrs by MTT assay; assay type: functional, cell-based; conditions: HCT-116, 72 h
In short: (§1)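 Cells grown to log phase in RPMI 1640 with 10% FBS, seeded at 2×10^4 cells/mL and incubated 24 h at 37 °C, 5% CO2. Compounds added, then 72 h at 37 °C. MTT (5 mg/mL stock) for 4 h, formazan dissolved in DMSO, absorbance read at 570 nm. Triplicate wells per concentration, three independent experiments. IC50 is the concentration giving 50% growth inhibition versus untreated control, reported as mean ± S.E.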

MGC-803 [2] = assay: Antiproliferative activity against human MGC803 cells after 72 hrs by MTT assay; assay type: functional, cell-based; conditions: MGC-803, 72 h; in short: as §1
Huh-7 = assay: Antiproliferative activity against human HuH7 cells after 72 hrs by MTT assay; assay type: functional, cell-based; conditions: Huh-7, 72 h; in short: as §1
MGC-803 [3] = assay: Potency index, ratio of 5-Fluorouracil IC50 to compound IC50 for antiproliferative activity against human MGC803 cells; assay type: functional
HCT-116 [4] = assay: Potency index, ratio of 5-Fluorouracil IC50 to compound IC50 for antiproliferative activity against human HCT116 cells; assay type: functional

How did the IC50 (HCT-116 [1]) turn out when `CC(=O)c1sc(N/N=C2/C=C(Nc3ccc(C)cc3)C(Nc3ccc(C)cc3)=NC2=O)nc1C` was run?
Its IC50 is 52.7 µM.

What about the IC50 (MGC-803 [2]) of the same molecule?
The IC50 was 75.5 µM.

What about the IC50 (Huh-7) of the same molecule?
The IC50 was 72 µM.

For `CC(=O)c1sc(N/N=C2/C=C(Nc3ccc(Br)cc3)C(Nc3ccc(Br)cc3)=NC2=O)nc1C`, which IC50 (HCT-116 [1]) is on record?
The IC50 was 13.2 µM.

And the IC50 (MGC-803 [2])?
The IC50 was 9.12 µM.

And the IC50 (Huh-7)?
The IC50 was 17.9 µM.

Which results are given for `CC(=O)c1sc(N/N=C2/C=C(Nc3cccc(Cl)c3)C(Nc3cccc(Cl)c3)=NC2=O)nc1C`?
IC50 (HCT-116 [1]): 10.6 µM; IC50 (MGC-803 [2]): 5.18 µM; IC50 (Huh-7): > 128 µM

How did the IC50 (HCT-116 [1]) turn out when `CC(=O)c1sc(N/N=C2/C=C(Nc3ccccc3Cl)C(Nc3ccccc3Cl)=NC2=O)nc1C` was run?
The IC50 was 8.17 µM.

And the IC50 (MGC-803 [2])?
The IC50 was 3.15 µM.

What about the IC50 (Huh-7) of the same molecule?
Its IC50 is 21.5 µM.

What about the “Ratio IC50” value (MGC-803 [3]) of the same molecule?
Its value is 8.1.

What about the “Ratio IC50” value (HCT-116 [4]) of the same molecule?
Its value is 1.4.

How did the IC50 (HCT-116 [1]) turn out when `COc1cccc(NC2=C/C(=N/Nc3nc(C)c(C(C)=O)s3)C(=O)N=C2Nc2cccc(OC)c2)c1` was run?
Its IC50 is greater than 128 µM.

And the IC50 (MGC-803 [2])?
Its IC50 is greater than 128 µM.

What about the IC50 (Huh-7) of the same molecule?
The IC50 was greater than 128 µM.

How did the IC50 (HCT-116 [1]) turn out when `CC(=O)c1sc(N/N=C2/C=C(Nc3ccccc3)C(Nc3ccccc3)=NC2=O)nc1C` was run?
Its IC50 is 25.3 µM.

What about the IC50 (MGC-803 [2]) of the same molecule?
Its IC50 is 13.5 µM.

And the IC50 (Huh-7)?
The IC50 was 19.1 µM.

How did the IC50 (HCT-116 [1]) turn out when `COc1ccc(NC2=C/C(=N/Nc3nc(C)c(C(C)=O)s3)C(=O)N=C2Nc2ccc(OC)cc2)cc1` was run?
The IC50 was greater than 128 µM.

And the IC50 (MGC-803 [2])?
Its IC50 is 82.6 µM.

And the IC50 (Huh-7)?
The IC50 was greater than 128 µM.

With `CC(=O)c1sc(N/N=C2/C=C(Nc3cccc(Br)c3)C(Nc3cccc(Br)c3)=NC2=O)nc1C` as the molecule, how does the IC50 (HCT-116 [1]) read?
Its IC50 is 22.2 µM.

And the IC50 (MGC-803 [2])?
Its IC50 is 21.6 µM.

And the IC50 (Huh-7)?
Its IC50 is greater than 128 µM.

`CC(=O)c1sc(N/N=C2/C=C(Nc3ccccc3C)C(Nc3ccccc3C)=NC2=O)nc1C` was tested. Which IC50 (HCT-116 [1]) did it give?
The IC50 was greater than 128 µM.

What about the IC50 (MGC-803 [2]) of the same molecule?
The IC50 was 45 µM.

And the IC50 (Huh-7)?
The IC50 was greater than 128 µM.

What does the source list for `COc1ccccc1NC1=C/C(=N/Nc2nc(C)c(C(C)=O)s2)C(=O)N=C1Nc1ccccc1OC`?
IC50 (HCT-116 [1]): 85.4 µM; IC50 (MGC-803 [2]): 51.1 µM; IC50 (Huh-7): 20.6 µM

For `CC(=O)c1sc(N/N=C2/C=C(Nc3ccc(Cl)cc3)C(Nc3ccc(Cl)cc3)=NC2=O)nc1C`, which IC50 (HCT-116 [1]) is on record?
Its IC50 is 8.28 µM.

What about the IC50 (MGC-803 [2]) of the same molecule?
The IC50 was 8.56 µM.

What about the IC50 (Huh-7) of the same molecule?
The IC50 was greater than 128 µM.

With `CC(=O)c1sc(N/N=C2/C=C(Nc3cccc(F)c3)C(Nc3cccc(F)c3)=NC2=O)nc1C` as the molecule, how does the IC50 (HCT-116 [1]) read?
The IC50 was 22.8 µM.

What about the IC50 (MGC-803 [2]) of the same molecule?
Its IC50 is 21.4 µM.

What about the IC50 (Huh-7) of the same molecule?
The IC50 was 58.8 µM.

What does the source list for `CC(=O)c1sc(N/N=C2/C=C(Nc3cccc(C)c3)C(Nc3cccc(C)c3)=NC2=O)nc1C`?
IC50 (HCT-116 [1]): > 128 µM; IC50 (MGC-803 [2]): > 128 µM; IC50 (Huh-7): > 128 µM

What does the source list for `O=c1[nH]cc(F)c(=O)[nH]1` [FLUOROURACIL]?
IC50 (HCT-116 [1]): 11.3 µM; IC50 (MGC-803 [2]): 25.5 µM; IC50 (Huh-7): 5.63 µM
